Results from different studies.
Compare with care: the assays were run in different laboratories.
Target: Calcium/calmodulin-dependent protein kinase type II subunit gamma (CAMK2G, Homo sapiens, UniProt Q13555)

| SMILES | test | setting | quantity | value |
| --- | --- | --- | --- | --- |
| Cc1ccc(C(=O)Nc2ccc(CN3CCN(C)CC3)c(C(F)(F)F)c2)cc1C#Cc1cnc2cccnn12 | cell-free assay | 23.5 nM | remaining signal | 98% |
| CC(C)(C)c1nc(-c2cccc(NS(=O)(=O)c3c(F)cccc3F)c2F)c(-c2ccnc(N)n2)s1 | enzyme activity, inhibitor, radiometric | 1 µM | remaining activity | 102% |
| COc1ccc2c(O[C@@H]3C[C@H]4C(=O)N[C@]5(C(=O)O)CC5/C=C\CCCCC[C@H](NC(=O)OC5CCCC5)C(=O)N4C3)cc(-c3csc(NC(=O)C(C)C)n3)nc2c1C (some centres unmarked) | cell-free assay, competition with immobilised ligand | 1 µM | remaining binding | 100% |
| CCCOc1ccc(OC)c(F)c1C(=O)c1ccc(C(=O)N[C@@H]2CNC[C@H]2NC(=O)c2ccc3[nH]ncc3c2)cc1 | enzyme activity, inhibitor | 10 µM | remaining activity | 79% |
| O=C(Nc1cnn(-c2csc(C(=O)NC3COC3)c2)c1)Nc1ccccc1Cl | enzyme activity, inhibitor | 5 µM | remaining activity | 96.4% |
| CNC(=O)Nc1ccc2c(c1)CC[C@@]21OC(=O)N(CC(=O)N(Cc2ccc(F)cc2)[C@@H](C)C(F)(F)F)C1=O | cell-free assay, competition with immobilised ligand | 1 µM | remaining binding | 76% |
| O=C1NC(=O)c2cc(Nc3ccc(F)cc3)c(Nc3ccc(F)cc3)cc21 | cell-free assay | 0.5 µM | remaining signal | 101% |
| COc1ccc2cc(OCC3(C(=O)O)CN(C(=O)c4ccc(F)cc4)C3)ccc2c1 | cell-free assay, competition with immobilised ligand | 1 µM | remaining binding | 100% |
| C[C@@H]1CCN(C(=O)CC#N)C[C@@H]1N(C)c1ncnc2[nH]ccc12 | cell-free assay | 0.5 µM | remaining signal | 127% |
| C[C@@H]1CN(c2cc(-c3nn(C)c4ccc(OC5(C)CC5)cc34)ncn2)C[C@H](C)O1 | cell-free assay, competition with immobilised ligand | 1 µM | remaining binding | 90% |
| Nc1ncnc2occ(-c3ccc(NC(=O)Nc4cc(C(F)(F)F)ccc4F)cc3)c12 | cell-free assay | 20 µM | remaining signal | 71% |
| O=C1CCc2cc(Nc3cc(OC4CCOCC4)c([N+](=O)[O-])cc3Cl)ccc2N1 | cell-free assay, competition with immobilised ligand | 1 µM | remaining binding | 100% |
| CNC(=O)c1cc(Oc2ccc(NC(=O)Nc3ccc(Cl)c(C(F)(F)F)c3)cc2)ccn1 | cell-free assay | 10 µM | inhibition | 78% |
| CCCS(=O)(=O)Nc1ccc(F)c(C(=O)c2c[nH]c3ncc(-c4ccc(Cl)cc4)cc23)c1F | enzyme activity, inhibitor | 1 µM | inhibition | < 10% |
| Cc1sc(C(=O)NC2COC2)cc1-n1cc(NC(=O)Nc2c(F)cccc2Cl)cn1 | enzyme activity, inhibitor | 10 µM | remaining activity | 102% |
| O=C(Nc1nccs1)C(c1cc(F)ccc1O)N1Cc2ccccc2C1=O (centres unmarked) | enzyme activity, inhibitor | 1 µM | inhibition | 9% |
| CN(C)c1ncnc(-c2ccc3nc(Nc4cc(CN5CCN(C(=O)CC(F)(F)F)CC5)ccn4)[nH]c3c2)c1Cl | cell-free assay, competition with immobilised ligand | 1 µM | remaining binding | 100% |
| COc1cc(Cl)c(C(=O)N[C@@H](CN[C@H]2CC[C@@H](N)CC2)Cc2ccc(C#N)cc2)cc1-c1ccc(CN[C@H](C)c2ccc(C)cc2)o1 | enzyme activity, inhibitor | 1 µM | remaining activity | 87% |
| COc1cc(-c2cc(-c3ccc(N4CCNCC4)cc3)cnc2C)cc(OC)c1OC | enzyme activity, inhibitor | 0.1 µM | inhibition | 1% |
| CS(=O)(=O)CCNCc1ccc(-c2ccc3ncnc(Nc4ccc(OCc5cccc(F)c5)c(Cl)c4)c3c2)o1 | cell-free assay | 0.5 µM | remaining signal | 111% |
